Test results as given in ChEMBL document CHEMBL5724801, “EUbOPEN Chemogenomics Library - Multiplex” (2024).
Values joined by “and” are separate entries in the source; they are usually repeats but may differ in a detail not shown here. Identical values can stand only once.

Columns and labels:
Fibroblast = assay: Multiplex assay against human fibroblast; assay type: toxicity, cell-based
Procedure, shortened: (§1)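 With compound added, live cells were imaged on a CQ1 microscope at 37°C and 5% CO2; staining with Hoechst33342, BioTracker Green Microtubule Cytoskeleton Dye, MitoTracker Red and Annexin V Alexa Fluor 680 had been done at seeding. The CellPathfinder machine-learning gating scheme split cells into Hoechst high-intensity objects or normal cells, normal cells into healthy, pyknosed or fragmented nuclei, and pyknosed cells into mitotic or apoptotic. The tubulin, mitochondrial-mass and membrane-permeability phenotypes are per cents of healthy-nucleus cells.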

HEK-293T = assay: Multiplex assay against HEK293T; assay type: toxicity, cell-based; details: human; procedure, shortened: as §1
[1] = 12 h, 1 µM, compound concentration 1 uM
[2] = 12 h, 10 µM, compound concentration 10 uM
[3] = 24 h, 1 µM, compound concentration 1 uM
[4] = 24 h, 10 µM, compound concentration 10 uM
[5] = 48 h, 1 µM, compound concentration 1 uM
[6] = 48 h, 10 µM, compound concentration 10 uM

Cc1cccc(F)c1C(=O)Nc1cnc(-c2cc3c(cc2Cl)OC(F)(F)O3)cn1 [ZEGOCRACTIN]
Population Apoptotic (%) (Fibroblast; [1]): 6.56% and 18.18%
Population Fragmented Nuclei (%) (Fibroblast; [1]): 12.97% and 3.23%
Population Healthy Nuclei (%) (Fibroblast; [1]): 61.51% and 79.03%
Population Hoechst High Intensity Objects (%) (Fibroblast; [1]): 0%
Population Membrane Permeable-Phenotype (%) (Fibroblast; [1]): 2.04%
Population Mitochondria Different-Phenotype (%) (Fibroblast; [1]): 8.16%
Population Mitotic Cells (%) (Fibroblast; [1]): 93.44% and 81.82%
Population Normal (%) (Fibroblast; [1]): 100%
Population Pyknosed Nuclei (%) (Fibroblast; [1]): 25.52% and 17.74%
Population Tubulin-Different-Phenotype (%) (Fibroblast; [1]): 17.01% and 13.61%
Total Cell Count (Fibroblast; [1]): 239 and 186
Population Apoptotic (%) (Fibroblast; [2]): 8.93% and 22.86%
Population Fragmented Nuclei (%) (Fibroblast; [2]): 13.11% and 8.77%
Population Healthy Nuclei (%) (Fibroblast; [2]): 56.28% and 70.76%
Population Hoechst High Intensity Objects (%) (Fibroblast; [2]): 0%
Population Membrane Permeable-Phenotype (%) (Fibroblast; [2]): 3.88% and 4.96%
Population Mitochondria Different-Phenotype (%) (Fibroblast; [2]): 17.48% and 19.01%
Population Mitotic Cells (%) (Fibroblast; [2]): 91.07% and 77.14%
Population Normal (%) (Fibroblast; [2]): 100%
Population Pyknosed Nuclei (%) (Fibroblast; [2]): 30.6% and 20.47%
Population Tubulin-Different-Phenotype (%) (Fibroblast; [2]): 24.27% and 42.15%
Total Cell Count (Fibroblast; [2]): 183 and 171
Population Apoptotic (%) (Fibroblast; [3]): 11.11% and 9.52%
Population Fragmented Nuclei (%) (Fibroblast; [3]): 9.33% and 2.59%
Population Healthy Nuclei (%) (Fibroblast; [3]): 73.88% and 86.53%
Population Hoechst High Intensity Objects (%) (Fibroblast; [3]): 0%
Population Membrane Permeable-Phenotype (%) (Fibroblast; [3]): 3.54% and 0%
Population Mitochondria Different-Phenotype (%) (Fibroblast; [3]): 7.07% and 6.59%
Population Mitotic Cells (%) (Fibroblast; [3]): 88.89% and 90.48%
Population Normal (%) (Fibroblast; [3]): 100%
Population Pyknosed Nuclei (%) (Fibroblast; [3]): 16.79% and 10.88%
Population Tubulin-Different-Phenotype (%) (Fibroblast; [3]): 14.65% and 11.38%
Total Cell Count (Fibroblast; [3]): 268 and 193
Population Apoptotic (%) (Fibroblast; [4]): 7.81% and 17.65%
Population Fragmented Nuclei (%) (Fibroblast; [4]): 13% and 8.14%
Population Healthy Nuclei (%) (Fibroblast; [4]): 55% and 72.09%
Population Hoechst High Intensity Objects (%) (Fibroblast; [4]): 0%
Population Membrane Permeable-Phenotype (%) (Fibroblast; [4]): 3.64% and 1.61%
Population Mitochondria Different-Phenotype (%) (Fibroblast; [4]): 14.55% and 32.26%
Population Mitotic Cells (%) (Fibroblast; [4]): 92.19% and 82.35%
Population Normal (%) (Fibroblast; [4]): 100%
Population Pyknosed Nuclei (%) (Fibroblast; [4]): 32% and 19.77%
Population Tubulin-Different-Phenotype (%) (Fibroblast; [4]): 37.27% and 46.77%
Total Cell Count (Fibroblast; [4]): 200 and 172
Population Apoptotic (%) (Fibroblast; [5]): 15% and 35%
Population Fragmented Nuclei (%) (Fibroblast; [5]): 9.76% and 3.2%
Population Healthy Nuclei (%) (Fibroblast; [5]): 83.28% and 87.67%
Population Hoechst High Intensity Objects (%) (Fibroblast; [5]): 0%
Population Membrane Permeable-Phenotype (%) (Fibroblast; [5]): 1.26% and 2.6%
Population Mitochondria Different-Phenotype (%) (Fibroblast; [5]): 9.62% and 2.6%
Population Mitotic Cells (%) (Fibroblast; [5]): 85% and 65%
Population Normal (%) (Fibroblast; [5]): 100%
Population Pyknosed Nuclei (%) (Fibroblast; [5]): 6.97% and 9.13%
Population Tubulin-Different-Phenotype (%) (Fibroblast; [5]): 8.79% and 19.79%
Total Cell Count (Fibroblast; [5]): 287 and 219
Population Apoptotic (%) (Fibroblast; [6]): 15% and 9.52%
Population Fragmented Nuclei (%) (Fibroblast; [6]): 10.91% and 9.6%
Population Healthy Nuclei (%) (Fibroblast; [6]): 70.91% and 78.53%
Population Hoechst High Intensity Objects (%) (Fibroblast; [6]): 0%
Population Membrane Permeable-Phenotype (%) (Fibroblast; [6]): 0.64% and 4.32%
Population Mitochondria Different-Phenotype (%) (Fibroblast; [6]): 20.51% and 13.67%
Population Mitotic Cells (%) (Fibroblast; [6]): 85% and 90.48%
Population Normal (%) (Fibroblast; [6]): 100%
Population Pyknosed Nuclei (%) (Fibroblast; [6]): 18.18% and 11.86%
Population Tubulin-Different-Phenotype (%) (Fibroblast; [6]): 28.21% and 56.83%
Total Cell Count (Fibroblast; [6]): 220 and 177
Population Apoptotic (%) (HEK-293T; [1]): 12.35% and 6.45%
Population Healthy Nuclei (%) (HEK-293T; [1]): 42.98% and 15.89%
Population Hoechst High Intensity Objects (%) (HEK-293T; [1]): 0.27% and 0%
Population Membrane Permeable-Phenotype (%) (HEK-293T; [1]): 0% and 4.17%
Population Mitochondria Different-Phenotype (%) (HEK-293T; [1]): 33.33% and 20.83%
Population Mitotic Cells (%) (HEK-293T; [1]): 87.65% and 93.55%
Population Normal (%) (HEK-293T; [1]): 99.73% and 100%
Population Pyknosed Nuclei (%) (HEK-293T; [1]): 44.63% and 82.12%
Total Cell Count (HEK-293T; [1]): 364 and 151
Population Apoptotic (%) (HEK-293T; [2]): 18.42% and 16.15%
Population Fragmented Nuclei (%) (HEK-293T; [2]): 2.44% and 4.03%
Population Healthy Nuclei (%) (HEK-293T; [2]): 23.41% and 8.72%
Population Hoechst High Intensity Objects (%) (HEK-293T; [2]): 2.38% and 0%
Population Membrane Permeable-Phenotype (%) (HEK-293T; [2]): 0% and 7.69%
Population Mitochondria Different-Phenotype (%) (HEK-293T; [2]): 22.92% and 30.77%
Population Mitotic Cells (%) (HEK-293T; [2]): 81.58% and 83.85%
Population Normal (%) (HEK-293T; [2]): 97.62% and 100%
Population Pyknosed Nuclei (%) (HEK-293T; [2]): 74.15% and 87.25%
Population Tubulin-Different-Phenotype (%) (HEK-293T; [2]): 37.5% and 23.08%
Total Cell Count (HEK-293T; [2]): 210 and 149
Population Apoptotic (%) (HEK-293T; [3]): 23.62% and 14.53%
Population Fragmented Nuclei (%) (HEK-293T; [3]): 12.53% and 3.66%
Population Healthy Nuclei (%) (HEK-293T; [3]): 61.82% and 25%
Population Hoechst High Intensity Objects (%) (HEK-293T; [3]): 0.4% and 0%
Population Membrane Permeable-Phenotype (%) (HEK-293T; [3]): 2.29% and 0%
Population Mitochondria Different-Phenotype (%) (HEK-293T; [3]): 10.78% and 21.95%
